Experimental data from ChEMBL document CHEMBL1140884, “Oligodeoxyribonucleotide-based antagonists for Toll-like receptors 7 and 9” (2009).
Calls of active or inactive are those of the source.

Assays:
[1] = tested on: PBMC; experiment: (§1) Induction of IP10 secretion in human PBMC; assay type: functional, cell-based
Method in brief: (§2)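 Human PBMCs (5×10^6/mL; 1×10^6 per well) were cultured 24 h with TLR9 agonist 5 µg/mL or TLR7/8 agonist 100 µg/mL, alone or with antagonist at 1:4. Compounds were dissolved in PBS. Supernatant cytokines were measured by Luminex human 25-plex bead assay. One representative donor of six.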

[2] = tested on: PBMC; experiment: Induction of MIP1beta secretion in human PBMC; assay type: functional, cell-based; method in brief: as §2
[3] = tested on: PBMC; experiment: Induction of MCP1 secretion in human PBMC; assay type: functional, cell-based; method in brief: as §2
[4] = tested on: PBMC; experiment: Induction of IL6 secretion in human PBMC; assay type: functional, cell-based; method in brief: as §2
[5] = tested on: PBMC; experiment: Induction of IFNalpha secretion in human PBMC; assay type: functional, cell-based; method in brief: as §2
[6] = tested on: PBMC; experiment: Induction of TNFalpha secretion in human PBMC; assay type: functional, cell-based; method in brief: as §2
[7] = tested on: PBMC; experiment: Induction of IL12 secretion in human PBMC; assay type: functional, cell-based; method in brief: as §2
[8] = tested on: PBMC; experiment: Induction of IFN-gamma secretion in human PBMC; assay type: functional, cell-based; method in brief: as §2
[9] = tested on: PBMC; experiment: as §1; assay type: functional, cell-based; method in brief: as §2; remark: listed apart in the source
[10] = tested on: PBMC; experiment: Induction of MIG secretion in human PBMC; assay type: functional, cell-based; method in brief: as §2
[11] = target: Toll-like receptor 7 (Homo sapiens) (UniProt Q9NYK1); experiment: Agonist activity at TLR7/8 in human PBMC assessed as NF-kappaB activation at 100 ug/mL
Sequence of Toll-like receptor 7 (Homo sapiens) (Q9NYK1 whole entry, looked up): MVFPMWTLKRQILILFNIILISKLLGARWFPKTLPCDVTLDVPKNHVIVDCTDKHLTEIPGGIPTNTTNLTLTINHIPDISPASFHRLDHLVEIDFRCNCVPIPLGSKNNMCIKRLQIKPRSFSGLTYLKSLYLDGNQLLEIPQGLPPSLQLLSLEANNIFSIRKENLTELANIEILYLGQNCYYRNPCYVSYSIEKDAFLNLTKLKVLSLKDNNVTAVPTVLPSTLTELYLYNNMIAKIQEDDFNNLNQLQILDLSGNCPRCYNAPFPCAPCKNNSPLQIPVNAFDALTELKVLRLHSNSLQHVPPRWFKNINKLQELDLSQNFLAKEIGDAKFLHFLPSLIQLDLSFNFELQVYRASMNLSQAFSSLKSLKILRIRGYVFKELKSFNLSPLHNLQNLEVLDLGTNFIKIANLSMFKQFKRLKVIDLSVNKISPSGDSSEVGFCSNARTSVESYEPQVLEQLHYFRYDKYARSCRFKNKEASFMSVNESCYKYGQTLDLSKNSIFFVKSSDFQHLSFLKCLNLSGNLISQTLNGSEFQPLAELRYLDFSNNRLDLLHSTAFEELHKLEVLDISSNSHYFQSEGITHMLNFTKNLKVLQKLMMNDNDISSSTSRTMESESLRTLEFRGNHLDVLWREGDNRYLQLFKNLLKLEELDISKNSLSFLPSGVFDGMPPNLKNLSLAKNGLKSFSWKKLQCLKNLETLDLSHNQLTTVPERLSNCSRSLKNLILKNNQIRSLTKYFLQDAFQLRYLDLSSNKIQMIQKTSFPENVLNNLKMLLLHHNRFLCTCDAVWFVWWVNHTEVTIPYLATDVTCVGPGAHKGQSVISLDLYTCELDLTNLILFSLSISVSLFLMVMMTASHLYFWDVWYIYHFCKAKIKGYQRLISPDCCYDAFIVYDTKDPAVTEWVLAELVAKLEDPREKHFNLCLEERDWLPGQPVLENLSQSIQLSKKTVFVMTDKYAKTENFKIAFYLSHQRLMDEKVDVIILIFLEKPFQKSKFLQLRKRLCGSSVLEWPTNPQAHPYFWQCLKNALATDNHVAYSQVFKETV

Measured: Activity

Nc1ccn([C@@H]2O[C@H](COP(=O)(S)O[C@H]3[C@@H](O)[C@H](n4ccc(=O)[nH]c4=O)O[C@@H]3COP(=O)(S)O[C@H]3[C@@H](O)[C@H](n4ccc(=O)[nH]c4=O)O[C@@H]3COP(=O)(S)O[C@H]3[C@@H](O)[C@H](n4ccc5c(=O)[nH]c(N)nc54)O[C@@H]3COP(=O)(S)O[C@H]3[C@@H](O)[C@H](n4ccc(=O)[nH]c4=O)O[C@@H]3COP(=O)(S)O[C@H]3[C@@H](O)[C@H](n4ccc(N)nc4=O)O[C@@H]3COP(=O)(S)O[C@H]3[C@@H](O)[C@H](n4ccc5c(=O)[nH]c(N)nc54)O[C@@H]3COP(=O)(S)O[C@H]3[C@@H](O)[C@H](n4ccc(=O)[nH]c4=O)O[C@@H]3CO)[C@@H](OP(=O)(S)OC[C@H]3O[C@@H](n4ccc(=O)[nH]c4=O)[C@H](O)[C@@H]3OP(=O)(S)OC[C@H]3O[C@@H](n4ccc5c(=O)[nH]c(N)nc54)[C@H](O)[C@@H]3OP(=O)(S)OCC(O)COP(=O)(S)O[C@H]3[C@@H](O)[C@H](n4ccc5c(=O)[nH]c(N)nc54)O[C@@H]3COP(=O)(S)O[C@H]3[C@@H](O)[C@H](n4ccc(=O)[nH]c4=O)O[C@@H]3COP(=O)(S)O[C@H]3[C@@H](O)[C@H](n4ccc(N)nc4=O)O[C@@H]3COP(=O)(S)O[C@H]3[C@@H](O)[C@H](n4ccc(=O)[nH]c4=O)O[C@@H]3COP(=O)(S)O[C@H]3[C@@H](O)[C@H](n4ccc(=O)[nH]c4=O)O[C@@H]3COP(=O)(S)O[C@H]3[C@@H](O)[C@H](n4ccc5c(=O)[nH]c(N)nc54)O[C@@H]3COP(=O)(S)O[C@H]3[C@@H](O)[C@H](n4ccc(=O)[nH]c4=O)O[C@@H]3COP(=O)(S)O[C@H]3[C@@H](O)[C@H](n4ccc(N)nc4=O)O[C@@H]3COP(=O)(S)O[C@H]3[C@@H](O)[C@H](n4ccc5c(=O)[nH]c(N)nc54)O[C@@H]3COP(=O)(S)O[C@H]3[C@@H](O)[C@H](n4ccc(=O)[nH]c4=O)O[C@@H]3CO)[C@H]2O)c(=O)n1 (stereo partly specified)
active: all assays above
